In ChEMBL document CHEMBL1124186, “Synthesis and evaluation of tylosin-related macrolides modified at the aldehyde function: a new series of orally effective antibiotics” (1988):
In brackets after ≈: the same amount, converted by molar mass.

Columns and labels:
Streptococcus pyogenes [1] = test: In vivo effective dose against experimental infections in rodent caused by Streptococcus pyogenes C203 when administered orally; format: functional; details: po
Streptococcus pyogenes [2] = test: In vivo effective dose against experimental infections in rodent caused by Streptococcus pyogenes C203 when administered sc; format: functional
Streptococcus pyogenes [3] = test: In vitro antimicrobial activity against Streptococcus pyogenes C203; format: functional
Streptococcus pneumoniae = test: In vitro antimicrobial activity against Streptococcus pneumoniae; format: functional
Enterococcus faecium = test: In vitro antimicrobial activity against Streptococcus faecium X66; format: functional, streptococcus fae-cium
Streptococcus pyogenes [4] = test: Effective dose against Streptococcus pyogenes C203 when administered orally; format: functional; details: po
In short: (§1)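 Mouse protection test: infected mice were dosed twice, at 1 and 5 h postinfection, either subcutaneously or orally. […] The result is expressed as ED50 in mg/kg × 2.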

[5] = system: Staphylococcus epidermidis; test: In vitro antimicrobial activity against Staphylococcus epidermidis EPI1; format: functional
Haemophilus influenzae = test: In vitro antimicrobial activity against Haemophilus influenzae.; format: functional
Streptococcus pyogenes [6] = test: Antimicrobial activity against Streptococcus pyogenes C203; format: functional
Streptococcus pyogenes [7] = test: Effective dose against Streptococcus pyogenes C203 when administered sc; format: functional; in short: as §1
Staphylococcus aureus = test: In vitro antimicrobial activity against Staphylococcus aureus X1; format: functional
Clostridium perfringens = test: In vitro antimicrobial activity against anaerobic bacteria clostridium perfringens 81,; format: functional
[8] = system: Prevotella melaninogenica; test: In vitro antimicrobial activity against anaerobic bacteria bacteroides melaninogenicus 2736; format: functional
[9] = system: Fusobacterium necrophorum; test: In vitro antimicrobial activity against anaerobic bacteria usobacterium necrophorum 6054A; format: functional
Fusobacterium = test: In vitro antimicrobial activity against anaerobic bacteria fusobacterium symbiosum 1470; format: functional
[10] = system: Peptostreptococcus anaerobius; test: In vitro antimicrobial activity against anaerobic bacteria peptostreptococcus anaerobius 1428,; format: functional
Anaerococcus prevotii = test: In vitro antimicrobial activity against anaerobic bacteria peptococcus prevoti 1281; format: functional
Eikenella corrodens = test: In vitro antimicrobial activity against anaerobic bacteria bacteroides corrodens 1874; format: functional
Cutibacterium acnes = test: In vitro antimicrobial activity against anaerobic bacteria propionibacterium acnes 79; format: functional
Phocaeicola vulgatus = test: In vitro antimicrobial activity against anaerobic bacteria bacteroides vulgatus 1211; format: functional
Bacteroides fragilis [11] = test: In vitro antimicrobial activity against anaerobic bacteria bacteroides fragilis 111; format: functional
[12] = In vitro antimicrobial activity against anaerobic bacteria peptostreptococcus intermedius 1264; format: functional
Collinsella aerofaciens = test: In vitro antimicrobial activity against anaerobic bacteria aerofaciens 1235; format: functional
Bacteroides fragilis [13] = test: In vitro antimicrobial activity against anaerobic bacteria bacteroides fragilis 1936B,; format: functional
[14] = system: Bacteroides thetaiotaomicron; test: In vitro antimicrobial activity against anaerobic bacteria bacteroides thetaiotaomicron 1438; format: functional
[15] = system: Prevotella melaninogenica; test: In vitro antimicrobial activity against anaerobic bacteria bacteroides melaninogenicus 1856,; format: functional
Bacteroides fragilis [16] = test: In vitro antimicrobial activity against anaerobic bacteria bacteroides fragilis 1877; format: functional
Clostridium septicum = test: In vitro antimicrobial activity against anaerobic bacteria clostridium septicum 1128; format: functional
[17] = system: Peptoniphilus asaccharolyticus; test: In vitro antimicrobial activity against anaerobic bacteria peptococcus asaccharolyticus 1302; format: functional
Clostridioides difficile = test: In vitro antimicrobial activity against anaerobic bacteria Clostridium difficile 2994; format: functional
Chlamydia trachomatis = test: In vitro antimicrobial activity against chlamydia trachomatis.; format: functional
[18] = system: Peptostreptococcus anaerobius; test: In vitro antimicrobial activity against anaerobic bacteria eubacterium peptostreptococcus anaerobius 1428,; format: functional

Structure (SMILES)	ED50 (Streptococcus pyogenes [1])	ED50 (Streptococcus pyogenes [2])	MIC (Streptococcus pyogenes [3])	MIC (Streptococcus pneumoniae)	MIC (Enterococcus faecium)	MIC [5]	MIC (Haemophilus influenzae)	MIC (Staphylococcus aureus)	MIC (Clostridium perfringens)	MIC [8]	MIC [9]	MIC (Fusobacterium)	MIC (Anaerococcus prevotii)	MIC (Eikenella corrodens)	MIC (Cutibacterium acnes)	MIC (Phocaeicola vulgatus)	MIC (Bacteroides fragilis [11])	MIC [12]	MIC (Collinsella aerofaciens)	MIC (Bacteroides fragilis [13])	other results
CC[C@H]1OC(=O)C[C@@H](O)[C@H](C)[C@@H](O[C@@H]2O[C@H](C)[C@@H](O)[C@H](N(C)C)[C@H]2O)[C@@H](C)C[C@@H](C)C(=O)/C=C/C(C)=C/[C@@H]1CO[C@@H]1O[C@H](C)[C@@H](O)[C@@H](OC)[C@H]1OC	8 mg/kg	1.6 mg/kg	0.25 µg/mL (≈ 0.336 µM)	2 µg/mL (≈ 2.69 µM)	8 µg/mL (≈ 10.8 µM)	0.25 µg/mL (≈ 0.336 µM)	8 µg/mL (≈ 10.8 µM)	0.25 µg/mL (≈ 0.336 µM)													ED50 (Streptococcus pyogenes [4]): 1.6 mg/kg; MIC (Streptococcus pyogenes [6]): 8 µg/mL (≈ 10.8 µM); ED50 (Streptococcus pyogenes [7]): 0.25 mg/kg
CC[C@H]1OC(=O)C[C@@H](O)[C@H](C)[C@@H](O[C@@H]2O[C@H](C)[C@@H](O[C@H]3C[C@@](C)(O)[C@@H](O)[C@H](C)O3)[C@H](N(C)C)[C@H]2O)[C@@H](CCO)C[C@@H](C)C(=O)/C=C/C(C)=C/[C@@H]1CO[C@@H]1O[C@H](C)[C@@H](O)[C@@H](OC)[C@H]1OC [RELOMYCIN]	> 100 mg/kg	15.4 mg/kg	2 µg/mL (≈ 2.18 µM)	32 µg/mL (≈ 34.9 µM)	64 µg/mL (≈ 69.7 µM)	4 µg/mL (≈ 4.36 µM)	> 128 µg/mL	4 µg/mL (≈ 4.36 µM)	> 8 µg/mL	8 µg/mL (≈ 8.71 µM)	1 µg/mL (≈ 1.09 µM)	4 µg/mL (≈ 4.36 µM)	> 8 µg/mL	> 8 µg/mL	8 µg/mL (≈ 8.71 µM)	> 8 µg/mL	4 µg/mL (≈ 4.36 µM)	> 8 µg/mL	1 µg/mL (≈ 1.09 µM)	8 µg/mL (≈ 8.71 µM)	MIC [10]: > 8 µg/mL; MIC [14]: 4 µg/mL (≈ 4.36 µM); MIC [15]: 4 µg/mL (≈ 4.36 µM); MIC (Bacteroides fragilis [16]): > 8 µg/mL; MIC (Clostridium septicum): 8 µg/mL (≈ 8.71 µM); MIC [17]: 1 µg/mL (≈ 1.09 µM); MIC (Clostridioides difficile): 1 µg/mL (≈ 1.09 µM); MIC (Chlamydia trachomatis): > 1 µg/mL
CC[C@H]1OC(=O)C[C@@H](O)[C@H](C)[C@@H](O[C@@H]2O[C@H](C)[C@@H](O)[C@H](N(C)C)[C@H]2O)[C@@H](CCO)C[C@@H](C)C(=O)/C=C/C(C)=C/[C@@H]1CO	> 100 mg/kg	> 10 mg/kg	16 µg/mL (≈ 26.7 µM)	64 µg/mL (≈ 107 µM)	64 µg/mL (≈ 107 µM)	32 µg/mL (≈ 53.4 µM)	32 µg/mL (≈ 53.4 µM)	64 µg/mL (≈ 107 µM)	4 µg/mL (≈ 6.67 µM)	> 8 µg/mL	4 µg/mL (≈ 6.67 µM)	> 8 µg/mL	> 8 µg/mL	> 8 µg/mL	4 µg/mL (≈ 6.67 µM)	> 8 µg/mL	> 8 µg/mL	> 8 µg/mL	8 µg/mL (≈ 13.3 µM)	> 8 µg/mL	MIC [18]: > 8 µg/mL; MIC [14]: > 8 µg/mL; MIC [15]: > 8 µg/mL; MIC (Bacteroides fragilis [16]): > 8 µg/mL; MIC [17]: > 8 µg/mL; MIC (Clostridioides difficile): 4 µg/mL (≈ 6.67 µM); MIC (Chlamydia trachomatis): > 1 µg/mL
